# In the library only some 4.6% were active in any assay of this set; here they are far more common.
# WT yeast gro inh: growth inhibition of WT strain, primary screen, mitochondrial fusion inhibitor project, WT and mutant strains, chemical genetic | mitochondrial fusion phenotypic screen | 2.1% of 190,000 active | inhibition, % at 10 µM | AID 1362, 2008; in the data active means inhibition above about 58%; tested in S. cerevisiae
# p47phox inh: p47phox/p22phox peptide binding inhibitors, primary screen, biochemical, uHTS, NADPH oxidase regulatory subunit; Neutrophil cytosol factor 1 (Homo sapiens), P14598; fluorescence polarization, 2 h; inhibition, % at 24.7 µM; 0.53% of 220,000 active;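 active means inhibition above about 30%, limit read from the data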
# Arbovirus inh: antivirals against arbovirus infection, primary screen, cell-based, full library, 10K replicate subset | arbovirus infection cell-based antiviral screen | inhibition, % at 10 µM | 0.37% of 200,000 active; in the data active means inhibition above about 30%
# Hck Nef HTS: inhibitors of Nef-activated human Hck kinase, primary screen, biochemical, Z-Lyte FRET, 384-well, Hck-YEEI; Tyrosine-protein kinase HCK (Homo sapiens), P08631; Recombinant Hck-YEEI plus Nef, Z-Lyte FRET kinase assay; inhibition, % at 20 µM; 0.68% of 220,000 active; AID 463187, 2010;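 active means Hck-Nef kinase inhibition above about 50%, limit read from the data; inactive means inhibition below that limit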
# Target sequence (P08631 whole entry, looked up): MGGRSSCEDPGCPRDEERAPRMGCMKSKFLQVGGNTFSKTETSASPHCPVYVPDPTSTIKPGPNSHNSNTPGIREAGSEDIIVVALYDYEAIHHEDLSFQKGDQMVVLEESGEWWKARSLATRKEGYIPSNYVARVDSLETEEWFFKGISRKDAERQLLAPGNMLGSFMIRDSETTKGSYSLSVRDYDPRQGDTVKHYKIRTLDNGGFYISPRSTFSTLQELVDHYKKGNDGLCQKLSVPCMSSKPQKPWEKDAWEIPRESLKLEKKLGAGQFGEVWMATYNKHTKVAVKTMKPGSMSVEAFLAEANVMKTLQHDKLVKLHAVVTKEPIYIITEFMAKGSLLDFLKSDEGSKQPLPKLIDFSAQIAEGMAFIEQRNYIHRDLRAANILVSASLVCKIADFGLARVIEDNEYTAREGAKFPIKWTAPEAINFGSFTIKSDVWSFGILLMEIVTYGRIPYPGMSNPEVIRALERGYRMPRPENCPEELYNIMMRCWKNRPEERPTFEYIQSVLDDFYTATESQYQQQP
# RAM network inh: inhibitors of the yeast RAM network, primary screen, dse1pr::URA3 reporter, 5-FOA selection; S. cerevisiae dse1pr::URA3 reporter, 5-FOA growth OD615, 2 d; analog-sensitive cbk1-as2 kinase mutant strain; inhibition, % at 50 µM; 1.8% of 190,000 active;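 active means inhibition above a set limit, 3 SD over mean compound inhibition, cut at about 8.4% in these data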;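 further: inhibition rescues growth on 5-FOA so higher OD means more RAM inhibition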
# Biofilm kill mix: clotrimazole potentiators killing C. albicans biofilm, primary screen, 4-compound mixtures | 0.02% of 120,000 active | inhibition, % at 7.6 µM | AID 1242, 2008 | C. albicans biofilm persisters + clotrimazole, fluorescence viability; primary screen in compound mixtures of four per well;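 further: compounds exposed to preformed 24 h biofilms for 48 h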
#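 Assay system: C. albicans biofilms / Medium: RPMI/MOPS medium, pH 7.0 / Schedule: biofilm formation 24 h, compound exposure 48 h, 37 °C / Measured by: Alamar Blue fluorescence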
# Numbers stand for hits; n = inactive; x = not tested or not shown.
SMILES,WT yeast gro inh,p47phox inh,Arbovirus inh,Hck Nef HTS,RAM network inh,Biofilm kill mix
Cc1cc(C)cc(COn2ccnc2)c1,n,n,n,n,n,x
COc1cccc(NC(=O)CN(C)CC(=O)Nc2ccc(C)cc2Cl)c1,n,n,n,n,n,n
Cc1ccc(-n2nc(C)cc2Nc2ncc(Cl)cc2Cl)cc1,n,n,n,n,n,n
COc1ccccc1NC(=O)Nc1ccc(-n2ccc(C(F)(F)F)n2)cc1,x,n,x,n,x,n
Cc1ccc(-n2cc(-c3ccccc3)c3c(NN4CCOCC4)ncnc32)cc1,n,94,n,n,n,n
CCCCCCCCCC(=O)NNC(=O)c1c(O)c2ccccc2n(CC)c1=O,n,n,n,n,10,n
COc1ccc(NC(=O)CN2CCC3(O)CCCCC3C2c2cc(OC)ccc2OC)cc1 (stereo not given),n,n,n,n,n,x
C=CCSc1nc2sc3c(c2c(=O)n1CC)CCc1ccccc1-3,n,n,n,n,9.2,x
O=C(O)c1ccccc1C(=O)c1ccc2c(c1)N(Cc1ccc(Cl)c(Cl)c1)C(=O)CO2,62.9,n,n,n,n,n
COC(=O)c1ccc(C2N=C(c3cccs3)CC(c3ccccc3O)N2)cc1 (stereo not given),62.5,n,n,n,n,n
CC(C)COP(=O)(CNC(=O)CN1C(=O)c2ccccc2S1(=O)=O)OCC(C)C,n,n,n,n,n,n
Cc1ccc(-n2nnnc2SCc2nnc(-c3ccccc3Br)o2)c(C)c1,n,n,n,n,11,x
COc1ccc(/C=C2\N=C(SC)N(c3ccccc3OC)C2=O)cc1,n,n,n,n,8.4,n
Cn1c(N=Nc2ccccc2)nc2ccccc21,86,n,n,n,n,n
O=C(c1ccc(Cl)c(S(=O)(=O)NCc2ccco2)c1)N1CCN(c2ccc(F)cc2)CC1,n,n,n,n,n,x
CS(=O)(=O)C1=NSC2=NC(=O)/C(=C\c3cccn3-c3ccccc3Cl)C(=N)N21,n,n,51,n,n,n
COc1ccc(Nc2nc(NN)nc(C)c2[N+](=O)[O-])cc1,n,n,n,n,n,n
C=C(C)C1Cc2c(C)nn(-c3nc(C)cc(C)n3)c2C1 (stereo not given),63.9,n,n,n,n,x
CC1CCN(C(=S)c2cn(Cc3ccccc3F)c3ccccc23)CC1,74,n,n,n,n,x
O=S(=O)(Nc1cccc2c1CCCC2)c1ccc(Cl)cc1,n,n,n,n,9.2,n
COc1ccc(C(=O)NCC(=O)NCC(=O)OCC(=O)C(C)(C)C)cc1,n,n,n,n,n,n
N#Cc1nc(COc2ccccc2)oc1N1CCOCC1,n,n,n,n,n,x
CCCCCC/C(C)=C1/SC(=S)NC1=O,86,n,n,n,n,x
Cc1ccc(/C=N/NC(=O)c2ccccc2OCc2cccc(Br)c2)o1,n,n,n,n,n,n
Cc1onc(-c2c(Cl)cccc2Cl)c1C(=O)NN1CCCCCC1,x,n,x,n,x,n
SMILES,WT yeast gro inh,p47phox inh,Arbovirus inh,Hck Nef HTS,RAM network inh,Biofilm kill mix
CCCCCCCSc1nnc(-c2ccccc2N)c(=O)[nH]1,79.1,n,n,n,n,n
Cc1cc(NCCN2CCOCC2)n2c(nc3ccccc32)c1C#N,n,n,n,n,n,x
CCOc1ccc(NC(=O)COc2ccc(C(=O)NCCc3ccccc3)cc2)cc1,n,n,n,n,n,n
Cc1ccc(CNC(=O)C(=O)NCC2OCCN2C(=O)c2cccs2)cc1 (stereo not given),n,n,n,n,9.5,n
CCOCCCNc1nc2nc3ccc(C)cn3c(=O)c2cc1C(=O)NCC1CCCO1 (stereo not given),n,n,n,198.7,n,n
Cc1ccccc1OCC(O)Cn1c(=N)n(Cc2ccccc2)c2ccccc21 (stereo not given),x,n,x,n,x,30
N#Cc1c(-c2cccnc2)c2c([nH]c1=O)-c1ccccc1OC2,x,n,x,130,x,n
Cc1nc(-c2ccccc2)sc1-c1nc(-c2ccncc2)ncc1S(=O)(=O)c1ccccc1,78,n,n,n,n,x
CC(C)CC(COCc1cccc(Cl)c1)N1CCN(C(=O)c2cccc(C(F)(F)F)c2)CCC1=O (stereo not given),n,n,n,n,n,n

# From PubChem BioAssay
